Measured values gathered from unrelated publications.
≈ marks a conversion by molar mass, not a printed value.

SMILES	organism	assay	test system	quantity	result
C/C=C(\C)c1cc(OC(=O)c2c(C)c(Cl)c(O)c(Cl)c2O)c(C)c(O)c1C(=O)O	Enterococcus gallinarum	microbial growth, broth dilution	GALLINARUM	MIC	64 µg/mL (≈ 145 µM)
Cc1c(CN(C)C(=O)/C=C/c2cnc3c(c2)CC(CCN)C(=O)N3)oc2ccccc12.Cl (centres unmarked)	Enterobacter cloacae	microbial growth, broth dilution		MIC	8 µg/mL
CC(C)Oc1c(NC(=O)c2ccc(NC(=O)[C@H](CC(N)=O)NC(=O)c3ccc(NC(=O)c4ccc(C#N)cn4)cc3)cc2)ccc(C(=O)Nc2ccc(C(=O)O)cc2)c1O	Enterobacter cloacae	microbial growth	DSM30054	MIC	> 64 µg/mL
CCCNc1nc(N(C)C)c2c(c1O)C(=O)C1=C(O)[C@]3(O)C(=O)C(C(N)=O)=C(O)[C@@H](N(C)C)[C@@H]3C[C@@H]1C2.Cl.Cl	Enterobacter cloacae	microbial growth, broth dilution	ATCC13047	MIC	> 32 µg/mL
CCCC[C@H]1CN(CCCC[C@H]2CNC(=N)N2CCc2cccc(C(F)(F)F)c2)C(=N)N1CCCCC1CCCCC1	Enterobacter cloacae	microbial killing		MBC	4.2 µM (≈ 2.48 µg/mL)
CN(C)[C@@H]1C(O)=C(C(N)=O)C(=O)[C@@]2(O)C(O)=C3C(=O)c4c(O)c(N)nc(F)c4C[C@H]3C[C@@H]12.Cl.Cl	Enterobacter cloacae	microbial growth, broth dilution	ATCC13047	MIC	0.5 µg/mL
CO[C@@H](C(N)=O)[C@H](NC(=O)c1ccc(NC(=O)c2ccc(C#N)cc2)cc1)C(=O)Nc1ccc(C(=O)Nc2ccc(C(=O)Nc3ccc(C(=O)O)cc3)c(O)c2OC(C)C)cc1	Serratia marcescens	microbial growth	DSM30121	MIC	> 64 µg/mL
CN[C@H](CC(C)C)C(=O)N[C@H]1C(=O)N[C@@H](CC(N)=O)C(=O)N[C@H]2C(=O)N[C@H]3C(=O)N[C@H](C(=O)N[C@H](C(=O)O)c4cc(O)cc(O)c4-c4cc3ccc4O)[C@H](O)c3ccc(c(Cl)c3)Oc3cc2cc(c3O[C@@H]2O[C@H](CO)[C@@H](O)[C@H](O)[C@H]2O[C@H]2C[C@](C)(N)[C@H](O)[C@H](C)O2)Oc2ccc(cc2Cl)[C@H]1O	Enterococcus gallinarum	microbial growth, broth dilution	GALLINARUM	MIC	4 µg/mL (≈ 2.76 µM)
CC(C)OCCNc1nc(Cl)c2c(c1O)C(=O)C1=C(O)[C@]3(O)C(=O)C(C(N)=O)=C(O)[C@@H](N(C)C)[C@@H]3C[C@@H]1C2.Cl.Cl.Cl	Enterobacter cloacae	microbial growth, broth dilution	ATCC13047	MIC	32 µg/mL
C/C(=C\c1ccc(C#N)cc1)C(=O)Nc1ccc(C(=O)N[C@@H](CC(N)=O)C(=O)Nc2ccc(C(=O)Nc3ccc(C(=O)Nc4ccc(C(=O)O)cc4)c(O)c3OC(C)C)cc2)cc1	Serratia marcescens	microbial growth	DSM30121	MIC	> 64 µg/mL
C/C=C(\C)c1cc(O)c(C)c(OC(=O)c2c(C)c(Cl)c(O)c(Cl)c2O)c1	Enterococcus gallinarum	microbial growth, broth dilution	GALLINARUM	MIC	8 µg/mL (≈ 20.1 µM)
